Converted amounts (≈) assume the structure as drawn.
Columns and labels:
Staphylococcus aureus [1] = assay: Antimicrobial activity against Staphylococcus aureus ATCC 25923 by broth microdilution method; type: functional
Summary of the method: (§1)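 Inocula were saline (0.85% NaCl) suspensions at 0.5 McFarland (150 × 10⁶ CFU/mL). Compounds were first screened by agar dilution on Mueller-Hinton agar, and active ones then went to broth microdilution. MIC is the lowest concentration inhibiting growth. The negative control was medium containing DMSO at the final concentration, without compound.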

HEK293 = assay: Cytotoxicity against HEK293 cells after 48 hrs by MTT assay; type: cell-based; conditions: Homo sapiens, HEK293, 48 h
Summary of the method: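 HEK-293 cells were seeded at 3 × 10⁵ cells/well and pre-incubated 24 h at 37 °C under 5% CO₂. Compounds came from 50 mg/mL DMSO stocks diluted in medium with 2% FBS, at final concentrations of 2–500. Exposure was 48 h at 37 °C with MTT formazan read on a plate reader. EC50 is growth inhibition relative to control cells, given as mean ± SD of three independent experiments.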

[2] = system: Staphylococcus epidermidis; assay: Antimicrobial activity against Staphylococcus epidermidis ATCC 12228 by broth microdilution method; type: functional; summary of the method: as §1
Pseudomonas aeruginosa [3] = assay: Antimicrobial activity against Pseudomonas aeruginosa ATCC 9027 by broth microdilution method; type: functional; summary of the method: as §1
Micrococcus luteus [4] = assay: Antimicrobial activity against Micrococcus luteus ATCC 10240 by broth microdilution method; type: functional; summary of the method: as §1
Bacillus cereus = assay: Antimicrobial activity against Bacillus cereus ATCC 10876 by broth microdilution method; type: functional; summary of the method: as §1
Staphylococcus aureus [5] = assay: Ratio of MBC to MIC for methicillin-resistant Staphylococcus aureus 14001 by broth microdilution method; type: functional
Summary of the method: (§2)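 Inoculum in sterile saline (0.85% NaCl), adjusted to 0.5 McFarland (150 × 10⁶ CFU/mL). Compounds first screened by agar dilution on Mueller-Hinton agar, then titrated by broth microdilution. Medium with DMSO at the final concentration and no compound served as negative control. MIC is the lowest concentration inhibiting growth. MBC is the lowest concentration giving >99.9% reduction in CFU of the initial inoculum.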

Staphylococcus aureus [6] = assay: Antimicrobial activity against methicillin-resistant Staphylococcus aureus 14001 by broth microdilution method; type: functional; summary of the method: as §2
Micrococcus luteus [7] = assay: Ratio of ciprofloxacin MIC to compound MIC for Micrococcus luteus ATCC 10240 by broth microdilution method; type: functional
Proteus mirabilis = assay: Antimicrobial activity against Proteus mirabilis ATCC 12453 by broth microdilution method; type: functional; summary of the method: as §1
Bacillus subtilis = assay: Antimicrobial activity against Bacillus subtilis ATCC 6633 by broth microdilution method; type: functional; summary of the method: as §1
Escherichia coli = assay: Antimicrobial activity against Escherichia coli ATCC 25922 by broth microdilution method; type: functional; summary of the method: as §1
Pseudomonas aeruginosa [8] = assay: Ratio of ciprofloxacin MIC to compound MIC for Pseudomonas aeruginosa ATCC 9027 by broth microdilution method; type: functional
Staphylococcus aureus [9] = assay: Ratio of ciprofloxacin MIC to compound MIC for Staphylococcus aureus ATCC 25923 by broth microdilution method; type: functional
[10] = Selectivity ratio of EC50 for HEK293 cells to MIC for methicillin-resistant Staphylococcus aureus 14001; type: functional
Summary of the method: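 HEK-293 cells grown at 37 °C in humidified 5% CO₂ with penicillin and […] streptomycin. Seeded at 3 × 10⁵ cells/well for 24 h. Compounds (50 mg/mL DMSO stock) were diluted in medium with 2% FBS to final 2–500 µg/mL and applied for 48 h at 37 °C. Read-out was MTT formazan. EC50 was taken relative to control-cell growth, mean ± SD of three independent experiments, then divided by the MRSA MIC.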

Staphylococcus aureus [11] = assay: Ratio of ciprofloxacin MIC to compound MIC for methicillin-resistant Staphylococcus aureus 14001 by broth microdilution method; type: functional; summary of the method: as §2
Staphylococcus aureus [12] = assay: Ratio of vancomycin MIC to compound MIC for methicillin-resistant Staphylococcus aureus 14001 by broth microdilution method; type: functional; summary of the method: as §2

Row | Compound | MIC (Staphylococcus aureus [1]) | EC50 (HEK293) | MIC [2] | MIC (Pseudomonas aeruginosa [3]) | MIC (Micrococcus luteus [4]) | MIC (Bacillus cereus) | Ratio (Staphylococcus aureus [5]) | MBC (Staphylococcus aureus [6]) | MIC (Staphylococcus aureus [6]) | Ratio (Micrococcus luteus [7]) | MIC (Proteus mirabilis) | MIC (Bacillus subtilis) | MIC (Escherichia coli) | Ratio (Pseudomonas aeruginosa [8]) | Ratio (Staphylococcus aureus [9]) | Ratio [10] | Ratio (Staphylococcus aureus [11]) | Ratio (Staphylococcus aureus [12])
1 | CCn1c(-c2cccc(Cl)c2)nn(CN2CCN(c3cc4c(cc3F)c(=O)c(C(=O)O)cn4C3CC3)CC2)c1=S | 0.84 µM (≈ 0.49 µg/mL) | 39.7 µM | 0.84 µM (≈ 0.49 µg/mL) | 0.41 µM (≈ 0.239 µg/mL) | 0.84 µM (≈ 0.49 µg/mL) | 0.2 µM (≈ 0.117 µg/mL) | 2 | 0.84 µM (≈ 0.49 µg/mL) | 0.41 µM (≈ 0.239 µg/mL) | 7.5 | 0.051 µM (≈ 0.0297 µg/mL) | 0.1 µM (≈ 0.0583 µg/mL) | 0.051 µM (≈ 0.0297 µg/mL) | – | – | – | – | –
2 | CCCCn1c(-c2cccc(Cl)c2)nn(CN2CCN(c3cc4c(cc3F)c(=O)c(C(=O)O)cn4C3CC3)CC2)c1=S | 3.19 µM (≈ 1.95 µg/mL) | – | 1.6 µM (≈ 0.978 µg/mL) | 0.8 µM (≈ 0.489 µg/mL) | 6.4 µM (≈ 3.91 µg/mL) | 0.39 µM (≈ 0.238 µg/mL) | 1 | 1.6 µM (≈ 0.978 µg/mL) | 1.6 µM (≈ 0.978 µg/mL) | – | 0.098 µM (≈ 0.0599 µg/mL) | 0.2 µM (≈ 0.122 µg/mL) | 0.098 µM (≈ 0.0599 µg/mL) | – | – | – | – | –
3 | CCCCCCn1c(-c2cccc(Cl)c2)nn(CN2CCN(c3cc4c(cc3F)c(=O)c(C(=O)O)cn4C3CC3)CC2)c1=S | 1.53 µM (≈ 0.978 µg/mL) | – | 1.53 µM (≈ 0.978 µg/mL) | 0.77 µM (≈ 0.492 µg/mL) | 3.05 µM (≈ 1.95 µg/mL) | 0.77 µM (≈ 0.492 µg/mL) | 2 | 3.05 µM (≈ 1.95 µg/mL) | 1.53 µM (≈ 0.978 µg/mL) | – | 0.19 µM (≈ 0.121 µg/mL) | 0.19 µM (≈ 0.121 µg/mL) | 0.047 µM (≈ 0.03 µg/mL) | – | – | – | – | –
4 | O=C(O)c1cn(C2CC2)c2cc(N3CCN(Cn4nc(-c5cccc(O)c5)n(-c5cccc([N+](=O)[O-])c5)c4=S)CC3)c(F)cc2c1=O | 0.74 µM (≈ 0.487 µg/mL) | – | 0.74 µM (≈ 0.487 µg/mL) | 0.18 µM (≈ 0.118 µg/mL) | 1.49 µM (≈ 0.98 µg/mL) | 0.18 µM (≈ 0.118 µg/mL) | 2 | 0.74 µM (≈ 0.487 µg/mL) | 0.36 µM (≈ 0.237 µg/mL) | – | 0.023 µM (≈ 0.0151 µg/mL) | 0.18 µM (≈ 0.118 µg/mL) | 0.023 µM (≈ 0.0151 µg/mL) | 4 | – | – | – | –
5 | O=C(O)c1cn(C2CC2)c2cc(N3CCN(Cn4nc(-c5cccc(O)c5)n(-c5cccc(I)c5)c4=S)CC3)c(F)cc2c1=O | 0.66 µM (≈ 0.487 µg/mL) | – | 0.66 µM (≈ 0.487 µg/mL) | 0.081 µM (≈ 0.0598 µg/mL) | 1.33 µM (≈ 0.982 µg/mL) | 0.16 µM (≈ 0.118 µg/mL) | 1 | 0.66 µM (≈ 0.487 µg/mL) | 0.66 µM (≈ 0.487 µg/mL) | – | 0.041 µM (≈ 0.0303 µg/mL) | 0.32 µM (≈ 0.236 µg/mL) | 0.041 µM (≈ 0.0303 µg/mL) | 8 | – | – | – | –
6 | O=C(O)c1cn(C2CC2)c2cc(N3CCN(Cn4nc(-c5cccc(O)c5)n(-c5ccc(Cl)cc5Cl)c4=S)CC3)c(F)cc2c1=O | 0.35 µM (≈ 0.239 µg/mL) | – | 0.35 µM (≈ 0.239 µg/mL) | 0.088 µM (≈ 0.06 µg/mL) | 1.44 µM (≈ 0.981 µg/mL) | 0.18 µM (≈ 0.123 µg/mL) | 2 | 0.71 µM (≈ 0.484 µg/mL) | 0.35 µM (≈ 0.239 µg/mL) | – | 0.022 µM (≈ 0.015 µg/mL) | 0.18 µM (≈ 0.123 µg/mL) | 0.044 µM (≈ 0.03 µg/mL) | 8 | 8.5 | – | – | –
7 | O=C(O)c1cn(C2CC2)c2cc(N3CCN(Cn4nc(-c5cccc(O)c5)n(-c5cc(Cl)cc(Cl)c5)c4=S)CC3)c(F)cc2c1=O | 0.72 µM (≈ 0.491 µg/mL) | 53 µM | 0.35 µM (≈ 0.239 µg/mL) | 0.088 µM (≈ 0.06 µg/mL) | 1.44 µM (≈ 0.981 µg/mL) | 0.18 µM (≈ 0.123 µg/mL) | 4 | 0.35 µM (≈ 0.239 µg/mL) | 0.088 µM (≈ 0.06 µg/mL) | – | 0.044 µM (≈ 0.03 µg/mL) | 0.18 µM (≈ 0.123 µg/mL) | 0.022 µM (≈ 0.015 µg/mL) | 8 | – | 600 | 17 | 8
8 | O=C(O)c1cn(C2CC2)c2cc(N3CCN(Cn4ncn(-c5cccc(I)c5)c4=S)CC3)c(F)cc2c1=O | 12.1 µM (≈ 7.81 µg/mL) | – | 6.05 µM (≈ 3.91 µg/mL) | 1.52 µM (≈ 0.983 µg/mL) | 24.2 µM (≈ 15.6 µg/mL) | 3.02 µM (≈ 1.95 µg/mL) | 2 | 12.1 µM (≈ 7.81 µg/mL) | 6.05 µM (≈ 3.91 µg/mL) | – | 0.18 µM (≈ 0.116 µg/mL) | 0.37 µM (≈ 0.239 µg/mL) | 0.093 µM (≈ 0.0601 µg/mL) | – | – | – | – | –
9 | Cc1nn(CN2CCN(c3cc4c(cc3F)c(=O)c(C(=O)O)cn4C3CC3)CC2)c(=S)n1-c1cccc(I)c1 | 23.7 µM (≈ 15.6 µg/mL) | – | 23.7 µM (≈ 15.6 µg/mL) | 2.95 µM (≈ 1.95 µg/mL) | 94.6 µM (≈ 62.5 µg/mL) | 1.48 µM (≈ 0.978 µg/mL) | 1 | 23.7 µM (≈ 15.6 µg/mL) | 23.7 µM (≈ 15.6 µg/mL) | – | 0.74 µM (≈ 0.489 µg/mL) | 1.48 µM (≈ 0.978 µg/mL) | 0.36 µM (≈ 0.238 µg/mL) | – | – | – | – | –
10 | CCCc1nn(CN2CCN(c3cc4c(cc3F)c(=O)c(C(=O)O)cn4C3CC3)CC2)c(=S)n1-c1cccc(I)c1 | 90.8 µM (≈ 62.5 µg/mL) | – | 90.8 µM (≈ 62.5 µg/mL) | 22.7 µM (≈ 15.6 µg/mL) | 182 µM (≈ 125 µg/mL) | 22.7 µM (≈ 15.6 µg/mL) | 1 | 182 µM (≈ 125 µg/mL) | 182 µM (≈ 125 µg/mL) | – | 2.83 µM (≈ 1.95 µg/mL) | 5.68 µM (≈ 3.91 µg/mL) | 0.71 µM (≈ 0.489 µg/mL) | – | – | – | – | –

Reference: ChEMBL document CHEMBL2311311, “Synthesis and in vitro activity of 1,2,4-triazole-ciprofloxacin hybrids against drug-susceptible and drug-resistant bacteria” (Eur J Med Chem, 2013)
